CHOP inhibitor: inhibitors of CHOP promoter induction, primary screen, cell-based, unfolded protein response, luciferase reporter. 3.8% of 220,000 active. CHO-K1 CHOP-promoter luciferase, tunicamycin-induced, 15-18 h. inhibition, % at 10 µM;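 active = compounds that reduced the stress-induced luciferase reporter signal by more than about 70% of percent inhibition, limit read from the data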
GRIN3A LBD mod: binders of NR3A ligand-binding domain, primary screen, biophysical, differential scanning fluorimetry, uHTS; Glutamate receptor ionotropic, NMDA 3A (GRIN3A) ligand-binding domain; NR3A LBD differential scanning fluorimetry, Tm shift; 0% = protein alone, 100% = glycine-bound protein; Tm shift relative to glycine control, % at 25 µM; 2.5% of 340,000 active; AID 1259313, 2017;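 active = melting temperature shift of at least 10% of the positive control shift, at one fixed dose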
EBV gp42 inh: Epstein-Barr virus gp42 inhibitors, primary screen, biochemical, uHTS, fluorescence polarization. Glycoprotein 42 (Epstein-Barr virus (strain AG876)), Q1HVG2. Fluorescence polarization binding assay, mP read-out. inhibition, % (tested at 21.74 µM). 0.42% of 220,000 active. AID 1085, 2008; in the data active = inhibition above about 50%
Target sequence (Q1HVG2 whole entry, looked up): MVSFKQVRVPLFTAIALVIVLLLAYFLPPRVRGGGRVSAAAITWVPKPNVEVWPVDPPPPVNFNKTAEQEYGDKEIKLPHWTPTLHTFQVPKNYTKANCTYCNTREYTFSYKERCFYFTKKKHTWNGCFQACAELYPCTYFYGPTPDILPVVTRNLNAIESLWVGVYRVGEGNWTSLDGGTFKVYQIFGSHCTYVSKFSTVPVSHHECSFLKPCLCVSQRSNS
MPTP block: mitochondrial permeability transition pore inhibitors, primary screen, biochemical, isolated mouse mitochondria, absorbance; inhibition, % at 10 µM; AID 602449, 2012; 1.4% of 360,000 active; Ca2+ swelling absorbance, 30 min;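 active = inhibition of 50% or more, scaled per plate between neutral and stimulator controls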
TbMetRS inhib: T. brucei MetRS inhibitors, primary screen, biochemical, luminescence. methionyl-tRNA synthetase (Trypanosoma brucei brucei). purified T. brucei MetRS, ATP depletion, Kinase-Glo luminescence. inhibition, % at 11.9 µM. 0.4% of 360,000 active;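 active = inhibition above a per-plate cutoff of the control wells' mean inhibition plus 3 SD, cut at about 5.5% in these data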
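Material – parasite MetRS enzyme · Medium – HEPES-MgCl2-KCl buffer plus DTT, spermine, BSA, pyrophosphatase · Reagent – ATP, methionine and E. coli bulk tRNA substrates · Times – 15 min enzyme-compound preincubation, 2 h reaction, 10 min detection, 25 °C · Measured by – luminescence of leftover ATP · Evaluation – percent inhibition relative to median high and low control wells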
WT yeast gro inh: growth inhibition of WT strain, primary screen, mitochondrial fusion inhibitor project, WT and mutant strains, chemical genetic. mitochondrial fusion phenotypic screen. inhibition, % at 10 µM. 2.1% of 190,000 active; in the data active = inhibition above about 58%; tested in S. cerevisiae
Numbers stand for hits; - = inactive; . = not tested or not shown; ! = not confirmed by another sample. Hits are enriched below; roughly 6.4% of the tested compounds scored in any of these assays.

SMILES | CHOP inhibitor | GRIN3A LBD mod | EBV gp42 inh | MPTP block | TbMetRS inhib | WT yeast gro inh
Cc1cccc(C)c1OCc1nc2ccccc2c(=O)n1/N=C/c1c[nH]c2ccccc12 | 85 | 31 | - | - | - | -
CCSC1(SCC)N=C(N)C2(C#N)C(c3ccc(F)cc3)C12C#N (stereo not drawn) | 82 | - | - | - | - | -
Cn1nc(SCc2ccccc2)c(=O)n(C(c2ccccc2)c2ccccc2)c1=O | . | - | . | - | - | .
Cc1ccc(C(C)NC(=O)c2cccs2)cc1C (stereo not drawn) | . | - | . | - | - | .
Cc1cccc(NC(=O)CN2CCCCCC2)c1 | . | - | . | - | - | .
COc1ccc(/C=C/C(=O)NC(=S)Nc2ccc(Br)cn2)cc1 | . | 25 | . | - | - | .
Cc1ccc2nc(NC(=O)c3ccccn3)sc2c1 | 97 | - | - | - | - | -
O=C(NC1CCCC1)c1cc2nc(-c3ccccc3)cc(-c3ccccc3)n2n1 | - | - | - | - | - | .
COc1ccc(CN(CCC(c2ccccc2)c2ccco2)C(=O)c2ccco2)cc1 (stereo not drawn) | - | - | - | - | - | -
CCc1ccc(-c2nc(CSCC(=O)N3CCN(c4ncccn4)CC3)c(C)o2)cc1 | 90.0 | - | - | - | - | -
COc1cccc(CN(CCC(C)C)S(=O)(=O)c2cc(Br)ccc2Br)c1 | . | 15 | . | - | - | .
S=C(Nc1ccc(Cl)cc1Cl)Nc1ccccc1Oc1ccccc1 | 78 | - | - | - | - | -
Cc1cc(OCC(=O)Nc2cc(-c3nn4c(C)nnc4s3)ccc2C)ccc1Cl | 95 | - | - | - | - | -
Cc1cc(C)cc(NS(=O)(=O)c2ccc3[nH]cc(C(=O)N4CCc5ccccc54)c(=O)c3c2)c1 | - | 13 | - | - | - | -
CCCc1cc(=O)oc2cc(OC(C)C(=O)NCCCn3ccnc3)ccc12 (stereo not drawn) | . | - | . | - | - | .
O=C(CN1CCN(S(=O)(=O)c2ccc(Cl)cc2)CC1)Nc1ccc(N2CCOCC2)cc1 | - | 10 | - | - | - | -
Cc1c(Cl)cccc1NC(=S)Nc1ccccn1 | - | - | - | - | - | -
Cc1ccc(Nc2ccc(NCc3ccccc3)nn2)cc1C | - | - | - | - | - | -
CC(=O)Nc1cccc(C(=O)NC2CCCc3c2cnn3-c2cc(C)cc(C)c2)c1 (stereo not drawn) | . | - | . | - | - | .
O=C(NCCCN1CCOCC1)c1ccc(Sc2ccccc2Cl)c([N+](=O)[O-])c1 | - | 18 | - | - | - | -
Nc1sc(-c2ccccc2)cc1C(=O)N/N=C/c1ccc(Cl)cc1 | - | 13.2 | - | - | - | .
O=C(CSc1ccc2ccccc2c1)Nc1ccc(S(=O)(=O)Nc2nccs2)cc1 | - | 13 | - | - | - | -
CCOC(=O)c1sc(NC(=O)CCN2CCN(CC)CC2)c(C(=O)OCC)c1C | - | - | - | - | - | -
CCc1ccc(NC(=O)CSc2nc3ccccc3c(=O)n2CCCN2CCC(C)CC2)cc1 | - | - | - | - | - | 79
Cc1csc(=O)n1CC(=O)Nc1ccc(Cl)c(Cl)c1 | . | - | . | - | - | .
SMILES | CHOP inhibitor | GRIN3A LBD mod | EBV gp42 inh | MPTP block | TbMetRS inhib | WT yeast gro inh
CN1CCc2cccc3c2[C@H]1Cc1ccc(O)c(O)c1-3 | - | 12! | - | - | - | -
O=C(NCc1ccc(Cl)cc1)C1CCCN1C(=O)Nc1ccc(F)cc1 (stereo not drawn) | . | - | . | - | - | .
COC(=O)c1cc(NC(=S)N2CCN(c3ccccn3)CC2)cc(C(=O)OC)c1 | - | - | - | - | - | -
CCn1ccnc1CN(C)C(=O)CC1C(=O)NCCN1Cc1c(F)cccc1Cl (stereo not drawn) | - | - | - | - | - | -
Fc1ccc(Cn2c(-c3cscn3)nc3ccccc32)c(Cl)c1 | 94 | - | - | - | - | -
COc1ccc(OC)c2[nH]c(=O)c(CCNC(=S)NC(C)(C)C)cc12 | - | - | - | - | - | -
O=C(OCCN=C1NS(=O)(=O)c2ccccc21)C1CC(=O)N(c2ccc(Cl)cc2)C1 (stereo not drawn) | - | 24 | - | - | - | -
COc1ccc(N2CCN(C(=O)CSc3nnc(COc4cccc5cccnc45)o3)CC2)cc1 | - | - | - | - | - | -
Fc1ccc(-c2csc(-c3ccncc3)n2)cc1 | - | 26 | - | - | - | -
COc1ccc(/C=C2/C(=O)N(c3ccccc3)N=C2C)cc1Br | . | - | . | - | - | .
COc1ccccc1C(=O)NCC(=O)N1CCN(S(=O)(=O)c2ccc3c(c2)OCCO3)CC1 | . | 13.4 | . | - | - | .
COc1cc(NC(=O)CN2C(=O)C(=O)N(CC(C)C)C2=O)cc(OC)c1 | . | 29.2 | . | - | - | .
Cc1[nH]c2ccc(-c3nnc(SCC(=O)c4ccc(F)cc4)o3)cc2c1C | - | 29 | - | - | - | -
COc1ccc(C(=O)CSc2nn3c(=O)c(C(C)(C)C)nnc3s2)cc1 | - | - | - | - | - | -
CCOc1ccc2nc(SCC(=O)NC3CC3)sc2c1 | . | - | . | - | - | .
O=C(CSc1nnc(Cc2ccccc2)o1)NC1CC2CCC1C2 (stereo not drawn) | - | - | - | - | - | -
O=c1c2ccccc2n(Cc2cccc(F)c2)c(=O)n1C1CCCC1 | 82 | - | - | - | - | 76
O=C(CCC(=O)OCC(=O)c1ccccc1)Nc1cccc(Cl)c1 | - | 24 | - | - | - | -
CCN1CCN(c2cc(C)nc(-c3ccccc3O)n2)CC1 | - | - | - | - | - | .
O=C(c1cc(COc2c(F)cccc2F)on1)N1CCC(c2ccccc2F)C1 (stereo not drawn) | - | - | - | - | - | -
CC(C)CC(=O)NC(=S)Nc1ccc(Cl)cn1 | - | - | - | - | - | -
CNC(=S)N(CCc1c(C)[nH]c2ccc(C)cc12)Cc1ccco1 | - | - | - | - | - | -
CCOC(=O)c1[nH]c2ccc(Cl)cc2c1NC(=O)/C=C/c1ccc2c(c1)OCO2 | - | 22 | - | - | - | -
CCc1cccc2sc(NC(=O)C3CC3)nc12 | . | 12.3 | . | - | - | .
COc1cc(C(=O)N2CCN(C(=O)C3CC3)CC2)cc(OC)c1OC | - | - | - | - | - | -
O=[N+]([O-])c1ccc(Cl)c(S(=O)(=O)Nc2ccc3cn[nH]c3c2)c1 | . | - | . | - | - | .
CCc1c(C(=O)N/N=C/c2cccs2)nnn1-c1nonc1N | . | 22 | . | - | - | .
CCNC(=S)N(CCc1c(C)[nH]c2ccc(C)cc12)Cc1cccs1 | - | - | - | - | - | 71

Bioassay records deposited in PubChem BioAssay by several laboratories.
